Reference: ChEMBL document CHEMBL4477258, “Ca-asp bound X-ray structure and inhibition of Bacillus anthracis dihydroorotase (DHOase)” (Bioorg Med Chem, 2016)
Active and inactive are the calls of the source. No cut-off for these calls is given here.

Experiments:
[1] = target: T1, Dihydroorotase (Bacillus anthracis) (UniProt Q81WF0); test: Inhibition of Bacillus anthracis Sterne His-tagged DHOase expressed in Escherichia coli BL21(DE3) Gold cells using DHO as substrate assessed as enzyme activity at 25 or 400 uM preincubated for 10 mins followed by substrate addition measured after 30 mins by DAMO-TSC reagent based colorimetric assay relative to control; set-up: scale not given: the % may be the effect or the level left; details: Bacillus anthracis str. Sterne
T1 sequence (whole entry): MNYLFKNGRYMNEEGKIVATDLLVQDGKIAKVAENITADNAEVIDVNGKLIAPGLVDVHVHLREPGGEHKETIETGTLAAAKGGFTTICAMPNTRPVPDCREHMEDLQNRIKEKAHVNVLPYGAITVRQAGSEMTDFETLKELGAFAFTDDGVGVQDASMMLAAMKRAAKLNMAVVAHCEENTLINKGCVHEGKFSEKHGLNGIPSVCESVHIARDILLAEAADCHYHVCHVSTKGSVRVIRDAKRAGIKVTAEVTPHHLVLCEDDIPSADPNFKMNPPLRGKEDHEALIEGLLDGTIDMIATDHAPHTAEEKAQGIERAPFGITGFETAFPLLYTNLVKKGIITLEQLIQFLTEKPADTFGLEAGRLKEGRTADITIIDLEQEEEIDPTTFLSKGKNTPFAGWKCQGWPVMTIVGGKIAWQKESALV
Summary of the method: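 Reverse reaction run in duplicate. Fragments at 400 μM or compounds at 25 μM final, 10 min at room temperature. 10 μL of 320 μM DHO added, 30 min reaction, quenched with acidic DAMO-TSC. Colour developed 16 h in the dark, A540 read.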

[2] = target: T1, Dihydroorotase (Bacillus anthracis); test: Binding affinity to Bacillus anthracis Sterne His-tagged DHOase expressed in Escherichia coli BL21(DE3) Gold cells assessed as change in melting temperature at 400 uM incubated for 10 mins by SYPRO orange dye based fluorescence thermal shift assay; details: Bacillus anthracis str. Sterne
Summary of the method: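 Histidine-tagged DHOase at 5 μM final in 50 mM MES pH 6.5, 0.01% CHAPS, 150 mM NaCl, 2 mM TCEP. Fragment added at 400 μM final and incubated 10 min at room temperature, then SYPRO Orange at 10X diluted from 5000X stock. Heated 25 to 95 °C at […], fluorescence read at ex/em 470/623 nm. Tm shift >2 °C scored as a hit.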

[3] = target: T2, Dihydroorotase (Bacillus anthracis, UniProt Q81WF0); test: Binding affinity to Bacillus anthracis Sterne His-tagged DHOase expressed in Escherichia coli BL21(DE3) Gold cells by surface plasmon resonance analysis; set-up: species or system Bacillus anthracis str. Sterne
T2 sequence (Q81WF0 whole entry): T1 sequence (whole entry)
Summary of the method: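 His-tag-cleaved DHOase amine-coupled to a CM5 chip at pH 4.5. Ethanolamine-blocked channel used as reference. Compounds run at 0–200 μM (2-fold dilutions) in PBS-P with 2% DMSO and 0.5 mM TCEP, at 10 μL/min and 25 °C. KD taken from steady-state affinity fit of equilibrium response. SD from three independent experiments.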

[4] = target: T1, Dihydroorotase (Bacillus anthracis); test: (§1) Binding affinity to Bacillus anthracis Sterne His-tagged DHOase expressed in Escherichia coli BL21(DE3) Gold cells in presence of N-carbamyl-L-aspartate by surface plasmon resonance analysis; details: Bacillus anthracis str. Sterne
Summary of the method: (§2)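 His-tag-cleaved DHOase immobilized on a CM5 chip, with a blank reference channel. Compounds run at 0–200 μM (2-fold dilutions) at 25 °C, 10 μL/min, in PBS-P with 2% DMSO, 0.5 mM TCEP and 1 mM Ca-asp. KD taken from steady-state affinity fit. SD from three independent experiments.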

[5] = target: T2, Dihydroorotase; test: as §1; set-up: species or system Bacillus anthracis str. Sterne; summary of the method: as §2

Row | Compound | Activity [1] [%] | ΔTm [2] [°C] | Kd ([3]; read-out: Kd) [µM] | Activity [4] | Kd ([5]; read-out: Kd) [µM] | Kd [3] | Kd [5]
1 | Cn1ccc2c(CO)cccc21 | < 50 | > 2 | 67 to 334 | Active |  |  | 
2 | CCC(=O)Nc1cc(OC)cc(OC)c1 | < 50 | > 2 | 157 |  | 281 |  | 
3 | CCS(=O)(=O)N(C)c1ccc(C(=O)N2CCCC2)cc1 | < 50 | > 2 | 67 to 334 | Active |  |  | 
4 | CSC1(NC#N)NCCc2c1[nH]c1ccc(F)cc21 (stereo not drawn) | < 50 | > 2 |  |  | > 1000 |  | 
5 | CCC(=O)Nc1ccc(OC)cc1OC | < 50 | > 2 | 170 |  | 170 |  | 
6 | CCC1NCCn2cccc21 (stereo not drawn) | < 50 | > 2 | 67 to 334 | Active |  |  | 
7 | Cc1ccc2[nH]c3c(c2c1)CCNC3 |  |  |  |  |  | Not Active | Not Active
8 | COc1ccc2[nH]c3c(c2c1)CN(C(C)=O)CC3 | < 50 | > 2 | 205 |  | 215 |  | 
9 | COc1ccc2[nH]c3c(c2c1)CCNC3(NC#N)SC (stereo not drawn) |  |  | 21 to 119 |  | 144 |  | 
10 | COc1ccc2[nH]c3c(c2c1)CCNC3 |  |  | 588 |  | 675 |  | 
11 | COc1ccc2[nH]c3c(c2c1)CCNC31CCOCC1 | < 50 | > 2 | 380 |  | 314 |  | 
12 | COc1ccc2[nH]c(CN)cc2c1 |  |  |  |  |  | Not Active | 
